Key:
[1] = system: tumors harboring FGFR abnormalities; settings: mice with tumors metastasized to the lung; cited from earlier work
FGFR = settings: SNU‐16 cells, dose‐dependent; cited from earlier work
FGFR pathway = experiment: Pharmacodynamic markers of FGFR pathway inhibition; type: in vivo, human; settings: QD
In short: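 Blood was drawn before dosing in cycles 0, 1 and later odd cycles, and after the cycle 0 dose on days 1-4. FGF23 was measured by solid-phase sandwich ELISA (mouse anti-human FGF23 capture, peroxidase-conjugated mouse anti-human FGF23 detection, colorimetric). 1,25-(OH)2-vitamin D was measured by double-antibody RIA (sheep antibody 16-18 h, 125I tracer, cellulose-conjugated donkey anti-sheep IgG, γ-counting). Serum phosphate was also tracked.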

In the case of `CNC(=O)n1ccc2cc(Oc3ccnc(NC(=O)c4ccc(C5CCN(CCO)CC5)cc4)c3)c(OCCOC)cc21` [E7090], the Survival effect [1] is listed as “significantly prolonged survival effect”, the “Phosphorylation of downstream molecules including FRS2α, ERK1/2, and AKT” value (FGFR) is listed as “inhibited phosphorylation” and the “Doses with sufficient FGFR pathway inhibition” value (FGFR pathway) is listed as ≥ 100 mg.
